Measurements reported in PMC2659327 (Nature chemical biology, 2009).
Several values for one entry are separate records, joined by “and”; a condition that tells them apart may be missing. Equal values may be shown once.

Tests used:
[1] = test system: inositol 1,4,5-trisphosphate-mediated Ca^2+ release; test: inositol 1,4,5-trisphosphate-mediated Ca2+ release in sea urchin egg homogenate; assay type: biochemical, Lytechinus pictus; details: read-out: EC50, Ca2+ release
Outline: (§1)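 Lytechinus pictus egg homogenate with the Ca2+ dye fluo-3 and ATP. Second messenger added and Ca2+ release followed as fluo-3 fluorescence (RFU), in a plate reader (2-4 replicates) or a fluorimeter.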

[2] = test system: NAADP-mediated Ca^2+ release; test: NAADP-mediated Ca2+ release bioassay in sea urchin egg homogenate; assay type: biochemical, Lytechinus pictus; details: for Ca2+ release induced by the compound itself in the bioassay: compound at 125 μM
[3] = test system: sea urchin egg binding protein (NAADP receptor); test: [32P]NAADP radioligand displacement binding assay, sea urchin egg homogenate; set-up: species or system Lytechinus pictus
intact sea urchin eggs = test: NAADP-induced Ca2+ release in intact sea urchin eggs; assay type: cell-based; details: 100 μM compound in artificial seawater; NAADP microinjected
[4] = test system: mouse pancreatic beta cells; test: NAADP-mediated Ca2+ spiking in patch-clamped pancreatic beta cells; assay type: cell-based; details: pre-incubation with 125 μM in bathing solution; NAADP 50 nM via patch pipette
Outline: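 Whole-cell patch clamp at room temperature. Borosilicate pipettes were 3–5 MΩ and the holding potential was −70 mV. Test compound was pre-incubated in the bath. Read-out was Ca2+-dependent current traces.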

[5] = test system: glucose-induced Ca^2+ increases in mouse pancreatic islets; test: glucose-induced Ca2+ signaling in isolated pancreatic islets; assay type: cell-based; details: isolated mouse islet, glucose 10 mM, compound 100 μM
[6] = test system: voltage-gated Ca^2+ channels; test: KCl depolarization-induced Ca2+ transient in islets; assay type: cell-based, mouse; details: 100 μM compound; glucose 10 mM, diazoxide 100 μM, KCl 45 mM
Outline: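 Pancreatic beta cells loaded with fura-PE3 acetoxymethyl ester for Ca2+ imaging. Cells were held in glucose and diazoxide, then depolarized with KCl with or without test compound in the bath. Data given as mean ± standard error of the mean and compared by one-tailed t-tests.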

[7] = test system: mitochondrial metabolism (NAD(P)H); test: glucose-induced NAD; assay type: cell-based, mouse; details: 100 μM compound
Outline: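 Islets of Langerhans were pre-incubated 60 min at 37°C in control medium containing 3 mM glucose. NAD(P)H autofluorescence was recorded at 360 nm excitation and >470 nm emission. Changes were expressed as percent of basal values within the same islet.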

[8] = solubility in 25% dimethylsulfoxide or 25% dimethylformamide; assay type: physicochemical
[9] = test system: cyclic ADP-ribose-mediated Ca^2+ release; test: cyclic ADP-ribose-mediated Ca2+ release in sea urchin egg homogenate; assay type: biochemical, Lytechinus pictus; details: read-out: EC50, Ca2+ release
Outline: as §1

Q: For `FC(F)(F)c1cccc(N2CCN(Cn3nc(COc4ccccc4)n(-c4ccccc4)c3=S)CC2)c1` [Ned-16], which “Ca2+ release induced by the compound itself in the bioassay” value [2] is on record?
A: induced irreversible Ca^2+ release

Q: For `COc1ccc(C2N[C@H](C(=O)O)Cc3c2[nH]c2ccccc32)cc1CN1CCN(c2ccccc2F)CC1` (stereo partly shown) [Ned-19], which “Hill coefficient, inhibition of NAADP-mediated Ca2+ release” value ([2]; commercial Ned-19) is on record?
A: −0.6

Q: What about the “effect on NAADP concentration-response curve” value ([2]; constant presence of 125 μM compound (figure legend: 100 μM)) of the same compound?
A: reduced the maximum release and shifted the EC50 to the right

Q: And the “dissociation from the NAADP receptor (recovery of [32P]NAADP binding)” value ([3]; Ned-19 10 μM, after 5 days of incubation)?
A: only about half the bound Ned-19 dissociates

Q: And the “Hill coefficient, [32P]NAADP binding competition” value ([3]; commercial Ned-19)?
A: −2.3

Q: And the “NAADP-induced Ca2+ increase in intact sea urchin eggs” value (intact sea urchin eggs)?
A: failed to elicit a Ca^2+ increase

Q: And the “NAADP-mediated Ca2+ spiking” value [4]?
A: blocked NAADP-mediated Ca^2+ spiking

Q: What about the “effect on glucose-induced Ca2+ signal” value [5] of the same compound?
A: reduced the amplitude of the oscillations and reduced the elevated plateau to the nonstimulated level

Q: What about the “KCl depolarization-induced Ca2+ transient” value [6] of the same compound?
A: unaltered

Q: What about the “glucose-induced increase in NADH and NADPH fluorescence” value [7] of the same compound?
A: still occurred

Q: For `C=C1NN(c2nc(-c3cccc([N+](=O)[O-])c3)cs2)C(=O)/C1=N/Nc1ccc(Cl)cc1C(=O)c1ccccc1` [Nrd-7], which solubility [8] is on record?
A: sparingly soluble

Q: Which “Ca2+ release induced by the compound itself in the bioassay” value [2] does the source give for `COc1ccc2[nH]c(C(=O)O)c(CCNC(=O)CO/N=C3/C=C[C@@]4(C)C(=C3)CC[C@@H]3[C@H]4CC[C@]4(C)[C@H]3CC[C@]4(C)O)c2c1` [Nrd-10] here?
A: induced irreversible Ca^2+ release

Q: With `CCC(=O)N1N=C(c2ccc(C3=NN(C(=O)CC)[C@H](c4cccc(OC)c4OC)C3)cc2)C[C@H]1c1cccc(OC)c1OC` [Nrd-11] as the compound, how does the solubility [8] read?
A: sparingly soluble

Q: For `N=c1c2ncn3c2ncn1[C@@H]1O[C@H](COP(=O)(O)OP(=O)(O)OC[C@H]2O[C@@H]3[C@H](O)[C@@H]2O)[C@@H](O)[C@H]1O` [cADPR, cyclic ADP-ribose], which EC50 [9] is on record?
A: 300 nM

Q: Which EC50 ([2]; read-out: EC50, Ca2+ release, sea urchin egg homogenate) does the source give for “nicotinic acid adenine dinucleotide phosphate [NAADP, reference compound]” here?
A: 35 nM and 30 to 50 nM
